ChEMBL document CHEMBL3046706, “Synthesis and quantitative structure-activity relationships of new 2,5-disubstituted-1,3,4-oxadiazoles” (2001)

Columns and labels:
Format in all cases: functional
[1] = tested on: Mythimna separata; assay: Insecticidal activity against second-instar larvae of Mythimna separata (Oriental armyworm) fed on compound-treated mealie leaves at pLC50 measured after 5 days
Procedure, shortened: (§1)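 Second-instar Pseudaletia separata larvae were fed compound-treated mealie leaves, with fresh treated leaves added daily, at about 20 °C in a well-ventilated room. Percent mortality at 5 days was based on the number and size of live larvae relative to untreated controls. LC50 values are in μg/mL and were converted to pLC50 (−log LC50).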

[2] = tested on: Mythimna separata; assay: Insecticidal activity against second-instar larvae of Mythimna separata (Oriental armyworm) fed on compound-treated mealie leaves measured after 5 days; details: 120 h; procedure, shortened: as §1
[3] = tested on: Spodoptera eridania; assay: Insecticidal activity against second-instar larvae of Spodoptera eridania fed on compound-treated corn leaves measured after 5 days; details: 120 h

## Fc1cccc(-c2nnc(COc3ccc(Cl)cc3)o2)c1
[1]
  mortality: 0%
[2]
  LC50: > 1000 µM

## CC1(C)C(C=C(Cl)Cl)C1c1nnc(-c2cccs2)o1 (mixture of isomers)
[1]
  mortality: 0%
[2]
  LC50: > 1000 µM

## CC1(C)[C@@H](C=C(Cl)Cl)[C@@H]1c1nnc(-c2ccc(Cl)cc2Cl)o1 (relative stereo)
[2]
  LC50: 123 µM

## Clc1ccc(OCc2nnc(-c3cccnc3Cl)o2)cc1
[1]
  mortality: 0%
[2]
  LC50: > 1000 µM

## Fc1cccc(-c2nnc(-c3cc(F)c(Cl)cc3Cl)o2)c1
[3]
  LC50: 51.3 µM

## Clc1ccc(OCc2nnc(-c3ccc(Cl)cc3Cl)o2)c(Cl)c1
[2]
  LC50: 776 µM

## Fc1cc(-c2nnc(-c3cc(F)c(Cl)cc3Cl)o2)c(Cl)cc1Cl
[3]
  LC50: 1.78 µM

## Clc1ccc(OCc2nnc(-c3ccc(Cl)nc3)o2)cc1
[1]
  mortality: 7%
[2]
  LC50: > 1000 µM

## Fc1cc(-c2nnc(-c3ccc(Cl)cc3Cl)o2)c(Cl)cc1Cl
[3]
  LC50: 5.25 µM

## Clc1ccc(OCc2nnc(-c3ccc(Cl)cc3Cl)o2)cc1
[2]
  LC50: 15.8 µM

## Fc1cc(-c2nnc(COc3ccccc3Cl)o2)c(Cl)cc1Cl
[2]
  LC50: 14.5 µM

## Fc1cc(-c2nnc(COc3ccc(Cl)cc3Cl)o2)c(Cl)cc1Cl
[2]
  LC50: 1700 µM

## CC1(C)C(C=C(Cl)Cl)C1c1nnc(-c2cccc(F)c2)o1 (configuration not stated)
[3]
  LC50: 759 µM

## Clc1ccc(-c2nnc(-c3ccc(Cl)cc3Cl)o2)c(Cl)c1
[3]
  LC50: 10.2 µM

## Fc1cc(-c2nnc(COc3ccc(Cl)cc3)o2)c(Cl)cc1Cl
[2]
  LC50: 55 µM

## COc1ccc(-c2nnc(C3C(C=C(Cl)Cl)C3(C)C)o2)cc1 (mixture of isomers)
[1]
  mortality: 0%
[2]
  LC50: > 1000 µM

## CC1(C)[C@@H](C=C(Cl)Cl)[C@@H]1c1nnc(-c2ccccc2)o1 (relative stereo)
[2]
  LC50: 1380 µM

## CC1(C)C(C=C(Cl)Cl)C1c1nnc(-c2ccc(Cl)cc2)o1 (mixture of isomers)
[1]
  mortality: 0%
[2]
  LC50: > 1000 µM

## CC1(C)C(C=C(Cl)Cl)C1c1nnc(/C=C/c2ccccc2)o1 (mixture of isomers)
[1]
  mortality: 0%
[2]
  LC50: > 1000 µM

## CC1(C)C(C=C(Cl)Cl)C1c1nnc(-c2cc(F)c(Cl)cc2Cl)o1 (configuration not stated)
[3]
  LC50: 562 µM
